High-throughput results from PubChem.
STAT1 blocker = inhibitors of IFN-gamma induced STAT1 signaling | inhibition, % at 5.5 µM | NIH 3T3 STAT1-luciferase reporter, luminescence | 0.35% of 200,000 active;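 active = inhibition above a set limit, the mean inhibition across all tested compounds plus 3 SD, cut at about 34% in these data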;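 also: 0% = IFN-gamma with DMSO and 100% = IFN-gamma with 300 µM nifuroxazide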
STAT3 inh-1 = reduces IL-6 driven STAT3 reporter signal; 0.89% of 190,000 active; AID 862; U3A cells, IL-6 STAT3-luciferase reporter, luminescence; host cell line lacks STAT1; inhibition, % at 5.5 µM;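 active = inhibition above the mean inhibition across all screened compounds plus 3 SD, cut at about 44% in these data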;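 also: 0% = DMSO only wells and 100% = 100 µM nifuroxazide control wells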
PERK inh = blocks human PERK kinase. AID 1416. CHO PERK-DD fusion, SEAP luminescence translation reporter. inhibition, % at 5.6 µM. 0.17% of 220,000 active;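 active = inhibition above the mean inhibition of all tested compounds plus 3 SD, set separately per screening campaign, cut at about 2.9% in these data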;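 also: PERK kinase domain activated by AP20187 dimerizer at 100 nM; 0% = DMSO with dimerizer and 100% = rapamycin at 8.4 µM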
STAT3 activator = activators of IL-6 induced STAT3 signaling. activation (% of control), % at 5.6 µM. 0.91% of 190,000 active. AID 871. U3A cells, IL-6 STAT3-luciferase reporter, luminescence; 100% = signal with IL-6 EC80 alone;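 active = activation above the screen-wide mean of compound activation plus 3 SD, cut at about 130% in these data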;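 also: 0% = background luminescence of wells with medium and substrate only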
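Material: STAT3-luciferase reporter U3A cells. Controls: IL-6-treated wells, 100% activation. Read-out: % activation versus median of IL-6-stimulated wells. Probe or stimulus: IL-6 stimulus at 33 ng/mL final. Timing: compound 1 h, then IL-6 6 h at 37 °C. Signal: reporter luminescence signal.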
STAT3 inh-2 = confirmation of STAT3 signaling inhibitors; shares compounds with STAT3 inh-1; 45% of 1,200 active; U3A cells, IL-6 STAT3 luciferase reporter, luminescence; cell line lacks STAT1; inhibition, % at 5.7 µM; AID 1265;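 active = inhibition above the hit cutoff computed for the primary STAT3 screen, cut at about 44% in these data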;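 also: 0% = IL-6 plus DMSO and 100% = IL-6 plus nifuroxazide control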
NFkB inh 2 = inhibits NF-kappaB, counter-screen to STAT3 inhibitors | shares compounds with STAT3 inh-1 | AID 1308 | 36% of 1,200 active | HEK293T NF-kB luciferase reporter, TNF-alpha induced | inhibition, % at 5.7 µM;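 active = inhibition above the mean of solvent-only control wells plus 3 SD, cutoff set per campaign, cut at about 13% in these data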;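 also: 0% = TNF-alpha with DMSO and 100% = TNF-alpha with MG high control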
STAT1 inh 2 = STAT1 inhibition in STAT3 inhibitor counter-screen | inhibition, % at 5.7 µM | NIH 3T3 STAT1-luciferase reporter, IFN-gamma induced, luminescence | AID 1317 | 27% of 1,200 active | shares compounds with STAT3 inh-1;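 active = inhibition above the mean plus 3 SD of solvent-only control wells, limit set per screening run, cut at about 16% in these data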;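 also: 0% = DMSO with IFN-gamma and 100% = nifuroxazide control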
* = called active by the depositor; nt = no result shown. The list is not random: actives were taken first. Their share in the collection is about 1.8%.

SMILES | STAT1 blocker | STAT3 inh-1 | PERK inh | STAT3 activator | STAT3 inh-2 | NFkB inh 2 | STAT1 inh 2
CC1(C)CN(c2ccsc2C(=O)O)C1=O | -3.1 | -7.9 | -0.8 | 110.7 | nt | nt | nt
CCCCCCCCC[n+]1cccc2c3ccccc3ccc21 | 31.0 | 89.6* | -0.2 | 28.9 | 89.2* | 56.7* | 32.7*
CSc1ccc(NC(=O)N2CCN(c3nc4ccccc4s3)CC2)cc1 | 9.6 | 46.2* | 0.1 | 64.1 | 45.7* | 5.0 | 10.5
O=C(Cc1ccccc1)NCC(=O)N/N=C/c1ccc(Cl)cc1 | 0.9 | 8.3 | 0.5 | 97.1 | nt | nt | nt
CC(=O)c1ccccc1N(C(=O)c1ccco1)C(C(=O)NC1CCCC1)c1ccc(N2CCOCC2)cc1 (stereo not given) | 4.2 | 1.2 | 0.0 | 103.5 | nt | nt | nt
O=C(Nc1ccc(Oc2cccnc2)cc1)c1cccc([N+](=O)[O-])c1 | -11.7 | 13.4 | -1.6 | 87.4 | nt | nt | nt
CC(C)(C)C(=O)Nc1ccc(-c2cn3ccsc3n2)cc1 | 31.1 | 72.5* | -0.1 | 43.4 | 41.8 | -1.5 | -20.9
O=C(COc1ccccc1[N+](=O)[O-])Nc1ccc(Br)cc1 | nt | nt | 0.6 | nt | nt | nt | nt
Cc1cc2nc(-c3ccc(NC(=O)C(C)C)cc3)oc2cc1C | -86.3 | 4.8 | -0.6 | 95.5 | nt | nt | nt
CC(C)Oc1cccc(C(=O)C2CCCN(Cc3cccn3-c3ccccn3)C2)c1 (stereo not given) | 10.5 | -15.3 | 0.2 | 116.2 | nt | nt | nt
O=C(NC(=S)Nc1ccc(N2CCCCC2)c(Cl)c1)c1ccc2c(c1)OCCO2 | 4.3 | 64.2* | 0.6 | 51.6 | 66.0* | 21.5* | 4.5
O=C(COc1ccc2ccccc2c1)Nc1nccs1 | 16.7 | 77.6* | 1.2 | 38.5 | 39.4 | -17.7 | -72.1
CCOC(=O)Cc1csc(NS(=O)(=O)c2ccc(C(F)(F)F)cc2)n1 | nt | nt | 1.7 | nt | nt | nt | nt
O=C(Nc1ccc(OC(F)(F)F)cc1)c1ccc2nccnc2c1 | -12.4 | 28.6 | 0.4 | 78.8 | nt | nt | nt
Cc1cc(C(=O)COc2cccnc2[N+](=O)[O-])c(C)n1-c1ccccc1 | 4.9 | 59.9* | -0.1 | 49.8 | 20.5 | 11.2 | -38.8
COc1cccc2cc(C(=O)NNC(=O)c3ccc(Br)cc3)c(=O)oc12 | 7.8 | 19.8 | 0.5 | 89.0 | nt | nt | nt
COc1ccc(/C=N/N=C(\N)c2nonc2N)cc1 | 27.9 | 50.6* | 1.7 | 61.0 | 28.4 | -10.4 | -116.5
CS(=O)(=O)NN1C(=O)c2ccccc2NC1c1c[nH]c2ccccc12 (stereo not given) | -12.3 | -3.6 | 0.4 | 102.6 | nt | nt | nt
O=C(O)c1cccc(N=NN2CCOCC2)c1 | -8.3 | 1.3 | 1.1 | 100.9 | nt | nt | nt
Nc1cc(-c2ccccc2)nn1Cc1ccc(Cl)cc1 | -3.4 | 49.3* | -0.3 | 63.7 | 45.3* | 0.4 | -14.7
COc1ccc(NC(=O)Cc2ccc(C)c(C)c2)cc1Cl | 5.7 | 10.0 | 0.7 | 93.6 | nt | nt | nt
CCOc1ccc(Nc2cc(C)nc3nc(C)nn23)cc1 | -1.6 | 10.1 | 1.6 | 91.2 | nt | nt | nt
Cc1nc(NC(=O)c2ccccc2)sc1-c1csc(Nc2ccc(Cl)cc2)n1 | -9.7 | 27.5 | -0.2 | 85.7 | nt | nt | nt
Cc1ccc(NC(=O)N2CCCc3ccccc32)cc1 | -8.1 | 13.1 | 1.4 | 91.6 | nt | nt | nt
Nc1nc2ccccc2n1C(=O)c1ccc(F)cc1 | 18.8 | 67.5* | 0.1 | 44.5 | 39.3 | -3.0 | -65.9
SMILES | STAT1 blocker | STAT3 inh-1 | PERK inh | STAT3 activator | STAT3 inh-2 | NFkB inh 2 | STAT1 inh 2
CCOC(=O)C1=C(Cc2ccc(C)cc2)C(=O)c2ccccc2C1=O | -0.9 | 59.8* | -0.1 | 49.8 | 59.9* | 12.0 | -1.8
Cc1nc2ccc(-c3nc4cc(N)ccc4o3)cc2[nH]1 | -18.0 | 54.6* | 0.2 | 55.0 | 15.1 | -13.8 | -63.1
CC(C)S(=O)(=O)c1csc(NC(=O)Nc2cccc([N+](=O)[O-])c2)c1Cl | nt | nt | -1.3 | nt | nt | nt | nt
O=C(Nc1cc(Cl)ccn1)C1CCN(S(=O)(=O)c2cccs2)CC1 | 0.0 | 51.2* | -0.2 | 56.2 | 43.1 | 1.3 | -7.4
CC(=O)C1=C(C)OC(N)=C(C#N)C1c1cccc2ccccc12 (stereo not given) | nt | nt | 1.1 | nt | nt | nt | nt
Cc1cc2c(c(/C=C/C(=O)c3ccccc3)c1)OC1(C=C2)Oc2ccccc2C(=O)N1C (stereo not given) | 6.9 | -5.0 | -0.1 | 105.3 | nt | nt | nt
Clc1ccc2nc(SCc3nnc(-c4ccccc4)o3)[nH]c2c1 | 8.9 | 8.6 | -0.5 | 93.3 | nt | nt | nt
O=C(Nc1nc(-c2ccc3c(c2)OCCO3)cs1)c1ccc(S(=O)(=O)N2CCCCC2)cc1 | 8.4 | 44.8* | -0.5 | 67.2 | 62.4* | 17.8* | 0.4
O=C(Nc1cccc(Cl)c1)c1ccc(OC(=S)N2CCOCC2)cc1 | -33.5 | 57.4* | 0.1 | 54.0 | 33.2 | -27.2 | -93.3
Cc1ccc(-c2cnc3cc(C)nn3c2)cc1 | 22.1 | 69.1* | 1.0 | 43.9 | 29.7 | -0.2 | -56.8
CN=c1scc(-c2ccc(Br)cc2)n1C | -0.6 | 8.9 | 0.0 | 95.4 | nt | nt | nt
CCN(CC)c1ccc(/C=N/NC(=O)c2cccc(N3CCCC3=O)c2)cc1 | -6.0 | 21.6 | -1.8 | 85.9 | nt | nt | nt
O=C1c2ccc(Br)cc2C(=O)N1c1ccc(Cc2ccncc2)cc1 | 25.8 | 59.3* | -0.4 | 50.2 | 58.7* | 5.2 | 11.9
Cc1noc2ncnc(Oc3ccc(Cl)cc3Cl)c12 | -2.8 | 0.9 | 1.3 | 109.2 | nt | nt | nt
CCCCCc1ccc(OCCC[n+]2ccccc2)c(CCCCC)c1 | nt | nt | -1.6 | nt | nt | nt | nt
O=C(/C=C/Nc1ccc(F)cc1F)c1cccs1 | 1.4 | 66.3* | 0.2 | 43.6 | 53.8* | 54.8* | 33.3*
CN=c1scc(-c2ccccc2Br)n1/N=C/c1ccc[nH]1 | 15.9 | 57.6* | 0.4 | 55.6 | 19.3 | -15.4 | -102.9
CC(C)C(=O)Nc1cccc(-c2nc3ccccc3o2)c1 | -24.0 | 21.5 | -1.9 | 84.4 | nt | nt | nt
CC(Oc1ccc(Cl)cc1Cl)C(=O)Nc1ccc2oc(-c3ccncc3)nc2c1 (stereo not given) | -7.3 | 49.8* | 1.2 | 60.5 | 49.9* | 0.2 | -10.4
CC(C)(C)c1ccc(OCC(=O)Nc2ccc(-c3nc4cccnc4o3)cc2)cc1 | -2.8 | 6.3 | 0.5 | 93.5 | nt | nt | nt
O=C(O)c1cn(Cc2ccccn2)c(=O)c2ccccc12 | -10.0 | -6.5 | 1.0 | 107.4 | nt | nt | nt
O=C(/C=C/Nc1ccccc1F)c1cccs1 | 0.0 | 61.0* | 0.3 | 48.4 | 1.8 | 16.3* | -45.7
Cc1cc2ncc(-c3ccc(Cl)cc3)cn2n1 | -37.2 | 21.4 | 0.5 | 82.9 | nt | nt | nt
CCC(=O)Nc1ccc2oc(-c3cccc(C)c3)nc2c1 | -3.2 | 63.7* | 0.1 | 50.2 | 24.8 | -19.3 | -109.6
Cc1nn(-c2ccccc2)c(Cl)c1C(=O)N(C)c1nc(-c2ccc(F)cc2)cs1 | -14.6 | -0.5 | 0.6 | 99.7 | nt | nt | nt
O=C(Nc1ccc(-c2nc3ccccc3[nH]2)cc1)C1CCCO1 (stereo not given) | 14.1 | 68.3* | 0.4 | 46.4 | 30.3 | -14.2 | -66.2
